Measurements taken from PMC3669666 (Biochemistry, 2013).
Several values for one entry are separate records, joined by “and”; a condition that tells them apart may be missing. Equal values may be shown once. Read-outs that look alike come from different tables or passages of the source.

How the values were obtained:
[1] = target: X. laevis AHR1β (Xenopus laevis, UniProt Q4QY30); assay: Transactivation; format: cell-based
Method in brief: (§1)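 Same COS-7 co-transfection: AHR construct, X. laevis ARNT1, pGudLuc6.1 firefly reporter and pRL-TK control, total DNA 300 ng, triplicate wells. Graded FICZ (0.5% DMSO vehicle) was added 5 hours post-transfection. Cells were lysed 3 hours after dosing for dual luciferase. Firefly/Renilla ratio, minus vehicle, was normalized to each AHR's maximum. EC50 came from non-linear regression with background 0 and maximum 1; 3-4 replicates.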

[2] = target: T1, frog AHR1β N325S mutant (Xenopus laevis, UniProt Q4QY30, N325S); assay: Transactivation; format: cell-based
[3] = target: frog AHR1β A354S mutant (Xenopus laevis, UniProt Q4QY30, A354S); assay: Transactivation; format: cell-based
Method in brief: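 COS-7 cells (DMEM, 10% FBS, 37°, 5% CO2) were seeded at 30,000/well. After 24 h, triplicate wells were co-transfected with 50 ng AHR plasmid, 50 ng X. laevis ARNT1, 20 ng pGudLuc6.1 (mouse CYP1A1 enhancer, four XREs) and 3 ng pRL-TK, totalling 300 ng. Five hours later, cells received 0.5% DMSO or graded FICZ. Firefly/Renilla luciferase was read at 3 h, vehicle-subtracted and normalized to maximum. EC50 came from nonlinear regression (bottom 0, top 1). n=3-4.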

[4] = target: frog AHR1β A370S mutant (Xenopus laevis, UniProt Q4QY30, A370S); assay: Transactivation; format: cell-based
[5] = target: chimeric frog AHR1β containing the mouse LBD (Xenopus laevis, UniProt P30561+Q4QY30); assay: Transactivation; format: cell-based
Method in brief: as §1

[6] = target: T2, frog AHR1β A354S/N325S mutant (Xenopus laevis, UniProt Q4QY30, A354S/N325S); assay: Transactivation; format: cell-based
[7] = target: mouse AHR^b-1 (Mus musculus, UniProt P30561); assay: Transactivation; format: cell-based
[8] = target: frog AHR1β T256A mutant (Xenopus laevis, UniProt Q4QY30, T256A); assay: Transactivation; format: cell-based
Method in brief: (§2)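 COS-7 cells in DMEM with 10% FBS (37°, 5% CO₂), 30,000/well, transfected 24 hours later in triplicate wells. Each well received 50 ng AHR construct, 50 ng X. laevis ARNT1, 20 ng pGudLuc6.1 (CYP1A1 enhancer, four XREs) and 3 ng pRL-TK, with empty vector to 300 ng. After 5 hours, graded TCDD was added (0.5% DMSO), and cells were lysed 18 hours later. EC50 came from regression of fractional firefly/Renilla response (vehicle-subtracted, max=1); n=3-4.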

[9] = target: frog AHR1β S263P mutant (Xenopus laevis, UniProt Q4QY30, S263P); assay: Transactivation; format: cell-based
Method in brief: as §2

[10] = target: frog AHR1β T256A/S263P mutant (Xenopus laevis, UniProt Q4QY30, S263P/T256A); assay: Transactivation; format: cell-based
Method in brief: as §2

[11] = target: frog AHR1β S371T mutant (Xenopus laevis, UniProt Q4QY30, S371T); assay: Transactivation; format: cell-based
Method in brief: as §2

[12] = target: frog AHR1β S294Q mutant (Xenopus laevis, UniProt Q4QY30, S294Q); assay: Transactivation; format: cell-based
Method in brief: as §2

[13] = target: frog AHR1β KHSR mutant (R345K, D346H, T347S, G348R) (Xenopus laevis, UniProt Q4QY30, D346H/G348R/R345K/T347S); assay: Transactivation; format: cell-based
[14] = tested on: frog AHR1β; assay: Velocity sedimentation analysis of [3H]TCDD binding; design: species or system Xenopus laevis; conditions: 2 nM [3H]TCDD, 18 hr at 4° C, sucrose gradients
Method in brief: (§3)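 They were incubated 18 hr at 4 °C with 2 nM [3H]TCDD, then run on sucrose gradients in a vertical rotor. Peak-fraction dpm minus unprogrammed-lysate dpm gave specific binding, expressed relative to wild-type AHR1β. AHR input was checked by western blot. Three replicates.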

[15] = tested on: chimeric AHR (frog AHR1β with mouse LBD); assay: as above; design: species or system Xenopus laevis / mouse; conditions: 2 nM [3H]TCDD, 18 hr at 4° C, sucrose gradients
Method in brief: as §3

[16] = target: T2, frog AHR1β A354S/N325S mutant; assay: as above; conditions: 2 nM [3H]TCDD, 18 hr at 4° C, sucrose gradients
Method in brief: as §3

[17] = target: T1, frog AHR1β N325S mutant; assay: Velocity sedimentation analysis of [3H]TCDD binding; conditions: 2 nM [3H]TCDD, 18 hr at 4° C, sucrose gradients
[18] = tested on: AHR1α; conditions: AHR1α vs mouse AHR; cited from earlier work
[19] = tested on: AHR1β; conditions: AHR1β vs mouse AHR; cited from earlier work
[20] = tested on: AHR from the common tern; conditions: common tern AHR vs chicken AHR; cited from earlier work
[21] = tested on: mouse AHR S359A; conditions: S359A in mouse AHR vs wild type; cited from earlier work

O=Cc1c2[nH]c3ccccc3c2cc2[nH]c3ccccc3c12 [FICZ, 6-formylindolo[3,2b]carbazole]
EC50 ([1]; read-out: EC50 for reporter gene induction, FICZ, (3 hr), COS-7 cells, AHR1β): 0.08 nM | fold increase in FICZ responsiveness ([2]; N325S vs AHR1β, 3 hr): about 2 fold | EC50 ([2]; read-out: EC50 for reporter gene induction, FICZ, (3 hr), COS-7 cells, N325S): 0.07 nM | FICZ responsiveness (in words) ([3]; A354S, 3 hr): restored responsiveness to a level comparable to the chimera | EC50 ([3]; read-out: EC50 for reporter gene induction, FICZ, (3 hr), COS-7 cells, A354S): 0.04 nM | fold increase in FICZ responsiveness ([4]; A370S vs AHR1β, 3 hr): about 2 fold | EC50 ([4]; read-out: EC50 for reporter gene induction, FICZ, (3 hr), COS-7 cells, A370S): 0.04 nM | fold more responsive to FICZ than AHR1β ([5]; chimera vs AHR1β, 3 hr): 2.7 fold | EC50 ([5]; read-out: EC50 for reporter gene induction, FICZ, (3 hr), COS-7 cells, chimera): 0.03 ± 0.01 nM

Clc1cc2c(cc1Cl)Oc1cc(Cl)c(Cl)cc1O2 [TCDD, 2,3,7,8-tetrachlorodibenzo-p-dioxin]
EC50 [1]: 18.6 ± 4.7 nM | EC50 [2]: 5.7 ± 1.6 nM | fold greater TCDD responsiveness (EC50 decline) relative to AHR1β ([2]; N325S vs wild type AHR1β): 3 fold and 3.2 fold | EC50 [3]: 1.2 ± 0.4 nM | EC50 [4]: 1 ± 0.4 nM | fold greater TCDD responsiveness relative to AHR1β ([4]; A370S vs wild type AHR1β): 18.6 fold | EC50 ([6]; EC50 for reporter gene induction, TCDD, (24 hr), COS-7 cells, A354S/N325S): 0.8 nM and 0.82 nM | fold greater TCDD responsiveness relative to AHR1β ([6]; N325S/A354S vs wild type AHR1β): ~23 fold | EC50 [7]: 0.5 ± 0.16 nM | EC50 [8]: 23.1 nM | EC50 [9]: 23.7 ± 8.8 nM | EC50 [10]: 20.6 ± 8 nM | EC50 [11]: 13.5 ± 3.3 nM | EC50 [12]: 25.9 ± 1.1 nM | EC50 [13]: 23 nM | TCDD binding (in words) [14]: barely detectable | TCDD binding (in words) [15]: greatest TCDD binding | TCDD binding (in words) [16]: approaching that of the chimera | TCDD binding (in words) [17]: greater TCDD binding than either A354S or A370S | fold lower TCDD affinity than mouse AHR [18]: more than 25 fold | fold lower TCDD affinity than mouse AHR [19]: more than 25 fold | fold lower TCDD affinity than AHR from chicken [20]: 7 fold | reduction of TCDD binding [21]: 40%
